Consider 17 compounds from ChEMBL document CHEMBL1124640, “Synthesis and biological evaluation of certain C-4 substituted pyrazolo[3,4-b]pyridine nucleosides” (1989).

Active and inactive are the calls of the source. No cut-off for these calls is given here.

The test system of one assay is Human adenovirus 2. Briefly: Antiviral activity against adeno 2 virus in HeLa cells. It counts as functional, organism-based.
The test system of the next assay is Visna-maedi virus. Briefly: Antiviral activity against Visna virus in SCP cells. It counts as functional, organism-based.
A further assay deals with Semliki Forest virus. Briefly: Antiviral activity against semliki forest virus in Vero cells. The class given is functional, organism-based.
Another assay deals with Human alphaherpesvirus 2. Briefly: Antiviral activity against herpes 2 virus in Vero cells. The class given is functional, organism-based. Particulars: herpes simplex virus type2.
For assay [1], the system named is HeLa. Description: Antiviral activity against rhino 1-A virus in HeLa cells. The class given is functional, Homo sapiens.
In a further assay the test system is Lymphoblastoid cell. Description: Ability to inhibit de novo purine nucleotide biosynthesis at a concentration of 100 uM. The class given is functional. Particulars: Homo sapiens. The method in brief: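 De novo purine nucleotide synthesis was measured as [14C]formate incorporation in cultured human lymphoblast cells, with compound at 100 μM. Results are given as percent inhibition.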

The next assay has as its system L1210. Description: Cytotoxicity against murine leukemic cell line L1210. The following applies: Mus musculus, read-out: ID50 (the source's name). It counts as functional.
Assay [2] is described as follows: Cytotoxicity against human B-lymphoblastic cell line WI-L2. The class given is functional. Particulars: WIL2, read-out: ID50 (the source's name).
In assay [3] the test system is HeLa. Briefly: Antiviral activity against rhino 1-A virus in HeLa cells; IA= Inactive. Particulars: Homo sapiens. The class given is functional, cell-based.
Assay [4] deals with Vero. Briefly: Antiviral activity against semliki forest virus in Vero cells. The class given is functional, cell-based. The following applies: Chlorocebus sabaeus.
Assay [5] relates to Vero. Description: Antiviral activity against Para Flu 3 virus in Vero cells; IA= Inactive. It counts as functional, cell-based. The following applies: Chlorocebus sabaeus.

Turning to `Nc1ccnc2c1cnn2[C@H]1C[C@H](O)[C@@H](CO)O1`, the result in the assay on Human adenovirus 2, in the assay on Visna-maedi virus, in the assay with Semliki Forest virus and with Human alphaherpesvirus 2 was inactive.
In general, inhibition refers to the change of the read-out against control, counted positive when it falls. The low end stands for a response near the control, the high end for a response far below the control. As to `O=C1CC=Nc2c1cnn2C1O[C@H](CO)[C@@H](O)[C@H]1O` (stereo partly specified), the Virus rating with HeLa [1] is given as 0.6. This compound also displayed an inhibition at 100 µM in the assay on Lymphoblastoid cell of 80%. Further, the IC50 in the assay with L1210 was over 100 µM; in assay [2], 20 µM.
Regarding `Nc1ccnc2c1cnn2C1O[C@H](CO)[C@@H](O)[C@H]1O` (stereo partly specified), the result in the assay with Human adenovirus 2, with HeLa [3], with Visna-maedi virus, with Vero [4], with Vero [5] and in the assay on Human alphaherpesvirus 2 was inactive. The inhibition at 100 µM in the assay on Lymphoblastoid cell was 36%.
With `OC[C@H]1OC(n2ncc3cccnc32)[C@@H](O)[C@@H]1O` (stereo partly specified), the result in the assay on Human adenovirus 2, in the assay on Visna-maedi virus, in the assay on Semliki Forest virus and with Human alphaherpesvirus 2 was inactive.
`OC[C@H]1OC(n2ncc3c(Cl)ccnc32)[C@@H](O)[C@@H]1O` (stereo partly specified): the outcome in the assay on Human adenovirus 2, in the assay with Visna-maedi virus, with Semliki Forest virus and in the assay with Human alphaherpesvirus 2 was inactive.
Take `COc1ccnc2c1cnn2C1O[C@H](CO)[C@@H](O)[C@H]1O` (stereo partly specified): the outcome with Human adenovirus 2, in the assay on Visna-maedi virus, in the assay on Semliki Forest virus and in the assay with Human alphaherpesvirus 2 was inactive.
Consider `OC[C@H]1OC(n2ncc3c(O)ccnc32)[C@@H](O)[C@@H]1O` (stereo partly specified), for which the outcome with Human adenovirus 2, in the assay with Visna-maedi virus, in the assay with Semliki Forest virus and with Human alphaherpesvirus 2 was inactive.
For the compound `OC[C@H]1O[C@@H](n2ncc3cccnc32)C[C@@H]1O`, the outcome in the assay on Human adenovirus 2, in the assay on Visna-maedi virus, in the assay with Semliki Forest virus and with Human alphaherpesvirus 2 was inactive.
Take `COc1ccnc2c1cnn2[C@H]1C[C@H](O)[C@@H](CO)O1`: the result in the assay on Human adenovirus 2, with Visna-maedi virus, in the assay on Semliki Forest virus and in the assay on Human alphaherpesvirus 2 was inactive.
As for `Nc1ccnc2c1cnn2C1O[C@H](CO)[C@@H](O)[C@@H]1O` (stereo partly specified), the result in the assay on Human adenovirus 2, in the assay with HeLa [3], in the assay with Visna-maedi virus, in the assay on Semliki Forest virus, with Vero [5] and in the assay on Human alphaherpesvirus 2 was inactive.
For the compound `[N-]=[N+]=Nc1ccnc2c1cnn2C1O[C@H](CO)[C@@H](O)[C@H]1O` (stereo partly specified), the outcome in the assay with Human adenovirus 2, in the assay on HeLa [3], in the assay with Visna-maedi virus, in the assay on Semliki Forest virus, in the assay with Vero [5] and in the assay on Human alphaherpesvirus 2 was inactive. For the same compound, at 100 µM the inhibition in the assay on Lymphoblastoid cell was 46%.
Consider `OC[C@H]1O[C@@H](n2ncc3c(Cl)ccnc32)C[C@@H]1O`, for which the outcome in the assay with Human adenovirus 2, in the assay with Visna-maedi virus, with Semliki Forest virus and in the assay on Human alphaherpesvirus 2 was inactive.
Turning to `OC[C@H]1OC(n2ncc3c(Cl)ccnc32)[C@H](O)[C@@H]1O` (stereo partly specified), the outcome in the assay with Human adenovirus 2, in the assay with HeLa [3], in the assay on Visna-maedi virus, in the assay on Semliki Forest virus, in the assay with Vero [5] and with Human alphaherpesvirus 2 was inactive. The compound also registered an inhibition at 100 µM in the assay with Lymphoblastoid cell of 94%. The IC50 in the assay with L1210 is 20 µM; in [2], 18 µM.
Take `OC[C@H]1OC(n2ncc3c(OCc4ccccc4)ccnc32)[C@H](O)[C@@H]1O` (stereo partly specified): the outcome with Human adenovirus 2, with Visna-maedi virus, in the assay on Semliki Forest virus and in the assay on Human alphaherpesvirus 2 was inactive.
As to `O=C1CC=Nc2c1cnn2[C@H]1C[C@H](O)[C@@H](CO)O1`, the result with Human adenovirus 2, in the assay on Visna-maedi virus, in the assay on Semliki Forest virus and in the assay on Human alphaherpesvirus 2 was inactive.
On to `OC[C@H]1OC(n2ncc3cccnc32)[C@H](O)[C@@H]1O` (stereo partly specified), for which the outcome in the assay with Human adenovirus 2, with Visna-maedi virus, in the assay on Semliki Forest virus and in the assay on Human alphaherpesvirus 2 was inactive.
Regarding `COc1ccnc2c1cnn2C1O[C@H](CO)[C@@H](O)[C@@H]1O` (stereo partly specified), the outcome with Human adenovirus 2, with Visna-maedi virus, with Semliki Forest virus and with Human alphaherpesvirus 2 was inactive.
